{"source": "ChEMBL document CHEMBL4425135", "about": "“Novel C-Ring-Hydroxy-Substituted Controlled Deactivation Cannabinergic Analogues” (J Med Chem, 2016)", "key": {"Cannabinoid receptor 2 [1]": {"molecular_target": "T1, Cannabinoid receptor 2 (Mus musculus, UniProt P47936)", "T1 sequence (P47936 whole entry)": "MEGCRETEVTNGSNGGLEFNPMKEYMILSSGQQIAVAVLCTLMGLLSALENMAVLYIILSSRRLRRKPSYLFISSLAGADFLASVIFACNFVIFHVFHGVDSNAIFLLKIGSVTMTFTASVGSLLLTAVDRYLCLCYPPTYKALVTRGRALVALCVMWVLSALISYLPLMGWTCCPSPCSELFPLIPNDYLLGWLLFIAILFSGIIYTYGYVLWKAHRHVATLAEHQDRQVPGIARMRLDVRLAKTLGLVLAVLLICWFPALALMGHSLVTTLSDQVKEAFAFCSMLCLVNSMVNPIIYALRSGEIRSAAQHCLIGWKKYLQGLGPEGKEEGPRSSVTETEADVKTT", "test": "Displacement of [3H]CP55940 from mouse CB2 receptor expressed in HEK293 cell membranes by scintillation counting method", "how_it_was_run": "(§1)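 Competition binding against [3H]CP-55,940 using rat brain membranes (CB1) or membranes of HEK293 cells expressing mouse or human CB2. IC50 from nonlinear regression, converted to Ki. Each experiment run in triplicate; Ki is the mean of three independent experiments.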"}, "Cannabinoid receptor 2 [2]": {"molecular_target": "Cannabinoid receptor 2 (Homo sapiens, UniProt P34972)", "sequence (P34972 whole entry)": "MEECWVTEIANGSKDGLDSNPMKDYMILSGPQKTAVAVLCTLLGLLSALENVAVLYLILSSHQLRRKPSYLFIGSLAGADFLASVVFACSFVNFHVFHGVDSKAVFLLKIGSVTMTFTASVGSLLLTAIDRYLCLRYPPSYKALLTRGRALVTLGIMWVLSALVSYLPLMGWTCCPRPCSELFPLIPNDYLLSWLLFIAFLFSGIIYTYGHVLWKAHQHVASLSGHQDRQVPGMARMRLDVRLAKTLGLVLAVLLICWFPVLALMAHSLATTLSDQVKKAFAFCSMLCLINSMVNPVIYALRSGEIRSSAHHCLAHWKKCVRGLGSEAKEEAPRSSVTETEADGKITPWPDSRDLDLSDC", "test": "Displacement of [3H]CP55940 from human CB2 receptor expressed in HEK293 cell membranes by scintillation counting method", "how_it_was_run": "as §1"}, "Cannabinoid receptor 1 [3]": {"molecular_target": "T2, Cannabinoid receptor 1 (Rattus norvegicus, UniProt P20272)", "T2 sequence (P20272 whole entry)": "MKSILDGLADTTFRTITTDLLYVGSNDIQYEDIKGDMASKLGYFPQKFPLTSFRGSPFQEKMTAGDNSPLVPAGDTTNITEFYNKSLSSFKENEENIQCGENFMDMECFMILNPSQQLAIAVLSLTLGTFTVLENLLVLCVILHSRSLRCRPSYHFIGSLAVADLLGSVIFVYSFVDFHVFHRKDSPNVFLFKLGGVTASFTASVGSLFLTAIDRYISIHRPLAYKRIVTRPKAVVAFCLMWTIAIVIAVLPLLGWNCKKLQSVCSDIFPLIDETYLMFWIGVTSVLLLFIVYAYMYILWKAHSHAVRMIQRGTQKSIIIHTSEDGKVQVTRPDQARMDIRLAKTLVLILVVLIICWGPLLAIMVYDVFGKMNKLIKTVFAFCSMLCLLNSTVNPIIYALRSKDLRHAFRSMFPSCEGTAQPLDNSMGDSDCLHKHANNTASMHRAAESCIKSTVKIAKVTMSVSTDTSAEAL", "test": "Displacement of [3H]CP55940 from CB1 receptor in rat brain membranes by scintillation counting method", "assay_type": "cell membranes", "how_it_was_run": "as §1"}, "Cannabinoid receptor 2 [4]": {"molecular_target": "T1, Cannabinoid receptor 2", "test": "Binding affinity to mouse CB2 receptor", "how_it_was_run": "as §1"}, "Rattus norvegicus [5]": {"test_system": "Rattus norvegicus", "test": "Hypothermic activity in sc dosed Sprague-Dawley rat assessed as decrease in rectal body temperature measured over 6 hrs", "assay_type": "functional", "how_it_was_run": "(§2)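 Female Sprague-Dawley rats, 250–350 g, n = 6/group, retested with ≥5 days between sessions. Dosed sc (1.0 mL/kg) in 20% ethanol/20% alkamuls/60% saline diluted with saline. Rectal thermistor at 6 cm depth. Two baselines 15 min apart, then readings every 30 min for 3 h and hourly to 6 h. Change taken from mean baseline.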"}, "Cannabinoid receptor 1 [6]": {"molecular_target": "T2, Cannabinoid receptor 1", "test": "Binding affinity to rat CB1 receptor", "how_it_was_run": "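Competition displacement of [3H]CP-55,940 from rat brain membranes (CB1 source). IC50 from nonlinear regression of competition curves, converted to Ki. Each experiment run in triplicate; Ki is the mean of three independent experiments.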"}, "Squirrel monkey [7]": {"test_system": "Squirrel monkey", "test": "Induction of CB1-related discriminative stimulus effect in squirrel monkey at 0.003 mg/kg, im measured after 24 hrs", "assay_type": "functional, organism-based", "details": "Saimiri sciureus"}, "Rattus norvegicus [8]": {"test_system": "Rattus norvegicus", "test": "Hypothermic activity in Sprague-Dawley rat assessed as time required for decrease in rectal body temperature at 0.01 to 1 mg/kg, sc", "assay_type": "functional", "how_it_was_run": "as §2"}, "Squirrel monkey [9]": {"test_system": "Squirrel monkey", "test": "Induction of CB1-related discriminative stimulus effect in squirrel monkey at 0.003 mg/kg, im measured at 36 hrs", "assay_type": "functional, organism-based", "details": "Saimiri sciureus", "how_it_was_run": "(§3)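 Squirrel monkeys trained on two levers to discriminate 0.01 mg/kg im CB1 agonist from vehicle. After im test dosing, sequential sessions began at 15, 30, 60, 120, 240, 480 and 960 min, with some groups also tested at 36 and 48 h. Measured percent responding on the agonist lever (≥90% counted as full substitution) and overall response rate.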"}, "Squirrel monkey [10]": {"test_system": "Squirrel monkey", "test": "Effect on response rate in squirrel monkey at 0.003 mg/kg, im", "assay_type": "functional, organism-based", "details": "Saimiri sciureus", "how_it_was_run": "as §3"}, "Squirrel monkey [11]": {"test_system": "Squirrel monkey", "test": "Induction of CB1-related discriminative stimulus effect in squirrel monkey assessed as time required for 50% loss of full effect at 0.003 mg/kg, im", "assay_type": "functional, organism-based", "details": "Saimiri sciureus", "how_it_was_run": "as §3"}, "Squirrel monkey [12]": {"test_system": "Squirrel monkey", "test": "Induction of CB1-related discriminative stimulus effect in squirrel monkey at 0.003 mg/kg, im measured within 15 mins", "assay_type": "functional, organism-based", "details": "Saimiri sciureus", "how_it_was_run": "as §3"}, "[13]": {"test": "Half life in rat plasma assessed as esterase-mediated compound hydrolysis at 200 uM by HPLC method", "assay_type": "ADME, cell-free", "how_it_was_run": "(§4)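 Compound diluted to 200 μM in mouse or rat plasma and shaken at 37 °C, 100 rpm. Samples taken at timed points, diluted 1:4 in acetonitrile and centrifuged. Supernatant analysed by reversed-phase C18 HPLC, acetonitrile/acidified water gradient, UV detection. 4-Nitrophenyl butyrate run as control in each experiment. Half-life from exponential decay fit.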"}, "[14]": {"test": "Half life in mouse plasma assessed as esterase-mediated compound hydrolysis at 200 uM by HPLC method", "assay_type": "ADME, cell-free", "how_it_was_run": "as §4"}}, "note": "Calls of active or inactive are those of the source. No cut-off for these calls is given here."}
{"smiles": "CCCCOC(=O)Cc1cc(O)c2c(c1)OC(C)(C)[C@@H]1CC[C@@H](O)C[C@@H]21", "values": [{"measurement": "Ki", "setting": "Cannabinoid receptor 2 [1]", "result": 0.317, "unit": "µM"}, {"measurement": "Ki", "setting": "Cannabinoid receptor 2 [2]", "result": 0.432, "unit": "µM"}, {"measurement": "Ki", "setting": "Cannabinoid receptor 1 [3]", "result": 0.238, "unit": "µM"}]}
{"smiles": "CC(C)(C(=O)O)c1cc(O)c2c(c1)OC(C)(C)[C@@H]1CC[C@@H](O)C[C@@H]21", "values": [{"measurement": "Ki", "setting": "Cannabinoid receptor 2 [1]", "result": "> 10", "unit": "µM"}, {"measurement": "Ki", "setting": "Cannabinoid receptor 1 [3]", "result": "> 10", "unit": "µM"}]}
{"smiles": "CCCCOC(=O)Cc1cc(O)c2c(c1)OC(C)(C)[C@@H]1CC[C@H](O)C[C@@H]21", "values": [{"measurement": "Ki", "setting": "Cannabinoid receptor 2 [1]", "result": 0.654, "unit": "µM"}, {"measurement": "Ki", "setting": "Cannabinoid receptor 2 [2]", "result": 0.733, "unit": "µM"}, {"measurement": "Ki", "setting": "Cannabinoid receptor 1 [3]", "result": 0.75, "unit": "µM"}]}
{"smiles": "CCCCCCC(C)(C)c1cc(O)c2c(c1)OC(C)(C)[C@@H]1CC=C(CO)C[C@@H]21", "values": [{"measurement": "Ki", "setting": "Cannabinoid receptor 2 [4]", "result": 0.0002, "unit": "µM"}, {"measurement": "ED50", "setting": "Rattus norvegicus [5]", "result": 0.04, "unit": "mg/kg"}, {"measurement": "Ki", "setting": "Cannabinoid receptor 1 [6]", "result": 0.0007, "unit": "µM"}, {"measurement": "Activity", "setting": "Squirrel monkey [7]", "result": "Active"}, {"measurement": "Time", "setting": "Rattus norvegicus [8]", "result": "1 to 3", "unit": "h"}, {"measurement": "Activity", "setting": "Squirrel monkey [9]", "result": "inactive"}, {"measurement": "Activity", "setting": "Squirrel monkey [10]", "result": "inactive"}, {"measurement": "T1/2", "setting": "Squirrel monkey [11]", "result": 66, "unit": "min"}, {"measurement": "Activity", "setting": "Squirrel monkey [12]", "result": "Active"}]}
{"smiles": "CC1(C)Oc2cc(CC(=O)O)cc(O)c2[C@@H]2C[C@H](O)CC[C@H]21", "values": [{"measurement": "Ki", "setting": "Cannabinoid receptor 2 [1]", "result": "> 10", "unit": "µM"}, {"measurement": "Ki", "setting": "Cannabinoid receptor 1 [3]", "result": "> 10", "unit": "µM"}]}
{"smiles": "CCCCOC(=O)C(C)(C)c1cc(O)c2c(c1)OC(C)(C)[C@@H]1CC[C@H](O)C[C@@H]21", "values": [{"measurement": "t1/2", "setting": "[13]", "result": 5.6, "unit": "min"}, {"measurement": "t1/2", "setting": "[14]", "result": 2.8, "unit": "min"}]}
{"smiles": "CC(C)(C(=O)O)c1cc(O)c2c(c1)OC(C)(C)[C@@H]1CC=C(CO)C[C@@H]21", "values": [{"measurement": "Ki", "setting": "Cannabinoid receptor 2 [1]", "result": "> 10", "unit": "µM"}, {"measurement": "Ki", "setting": "Cannabinoid receptor 1 [3]", "result": "> 10", "unit": "µM"}]}
